miR122 inh = inhibitors of miR-122 in Huh7 cells. activation (reporter increase), % at 12.5 µM. Huh7 miR-122 Renilla luciferase sensor, 48 h; neutral wells = 0, positive control = 100. AID 602342. actives 0.3% (n = 340,000);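 active = mean replicate activation score at least 90 and every replicate individually at or above 90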;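 also: higher luciferase means less miR-122 activity so hits act as miR-122 inhibitors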
S100A4 MyoIIA = inhibitors of human S100A4 binding to myosin IIA peptide; P26447; S100A4/TAMRA-MyoIIA peptide fluorescence polarization; inhibition, % at 10.7 µM; actives 0.14% (n = 360,000); AID 652163;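 active = mean inhibition of at least 70% across replicates, with every replicate also reaching that level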
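incubation = readout 5 min after mixing, signal stable up to 60 min | system = S100A4 monomer protein | buffer or medium = HEPES pH 7.2 with CaCl2, KCl, NaCl, DTT, Triton | benchmarks = neutral control DMSO, positive control TFP | also added = fluorescent myosin IIA peptide, 5 nM | compound dosing = one concentration per compound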
E-sel inducer = induces E-selectin expression in human endothelial cells. P16581. HUVEC E-selectin immunofluorescence imaging; normalized: neutral wells 0, TNF-alpha wells 100. actives 0.37% (n = 260,000). activation, % at 7.58 µM;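 active = mean E-selectin-positive cell signal at least 10% of the positive control, reached in at least 60% of replicates, without over 20% cell loss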
Target sequence (P16581 whole entry, looked up): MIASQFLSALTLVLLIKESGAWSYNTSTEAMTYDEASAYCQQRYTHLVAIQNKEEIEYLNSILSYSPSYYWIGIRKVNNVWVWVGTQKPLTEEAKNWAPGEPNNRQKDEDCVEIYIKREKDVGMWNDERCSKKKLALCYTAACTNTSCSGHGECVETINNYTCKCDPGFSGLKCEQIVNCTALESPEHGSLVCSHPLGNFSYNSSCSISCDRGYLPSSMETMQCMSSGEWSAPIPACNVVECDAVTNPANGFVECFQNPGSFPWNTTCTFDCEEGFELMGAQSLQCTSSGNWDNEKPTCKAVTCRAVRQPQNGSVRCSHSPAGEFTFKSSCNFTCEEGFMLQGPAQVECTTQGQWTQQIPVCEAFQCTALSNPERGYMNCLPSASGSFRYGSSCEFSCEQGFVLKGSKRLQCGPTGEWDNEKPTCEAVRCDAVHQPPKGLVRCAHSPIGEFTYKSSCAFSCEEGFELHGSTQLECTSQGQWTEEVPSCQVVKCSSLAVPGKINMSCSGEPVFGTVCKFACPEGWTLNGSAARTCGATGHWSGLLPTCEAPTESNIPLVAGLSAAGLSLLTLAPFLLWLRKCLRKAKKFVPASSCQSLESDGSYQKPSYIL
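System: HUVEC, human umbilical vein endothelial cells; quantity: 3,000 cells/well; buffer or medium: EGM-2 medium, gelatin-coated wells; dosing: single-point compound dose; detection: immunofluorescence imaging; evaluation: % PE-positive cells; benchmarks: TNF-alpha, DMSO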
FGF22 binding = FGF22 (human) thermal shift binding; actives 1.5% (n = 340,000); AID 651658; recombinant FGF22 thermal shift, SYPRO orange fluorescence; percent of sucrose octasulfate shift, DMSO zero; activity (Tm shift, normalised), % at 9.99 µM; Q9HCT0;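 active = mean Tm shift, scaled 0 neutral to 100 positive control, at about 1.3% or above, every replicate too, limit read from the data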
SIRT5 block = sirtuin-5 (human) deacylase inhibition; Purified SirT5, succinyl-peptide AMC, trypsin-coupled fluorescence; AID 652115; Q9NXA8; actives 1.1% (n = 330,000); inhibition, % at 15 µM; in the data active = inhibition above about 15%
* hit, by the source's call; . = no result shown; [ ] = dose if it differs, or a comment. Compounds with a hit are over-represented: about 2.5% of the library has one in this group of screens.

SMILES | miR122 inh | S100A4 MyoIIA | E-sel inducer | FGF22 binding | SIRT5 block
CNC[C@H]1OCCCC[C@@H](C)Oc2ccc(NC(=O)C3CCCCC3)cc2C(=O)N([C@@H](C)CO)C[C@@H]1C | 2[16.7 µM] | 97* | 0 | -1 | 5
CC(=O)N1CCc2cc(S(=O)(=O)NCCCN3CCN(Cc4ccccc4)CC3)ccc21 | 302* | . | . | . | .
C[C@@H]1CN([C@H](C)CO)S(=O)(=O)c2ccc(C#CC3CC3)cc2O[C@H]1CN(C)Cc1ccncc1 | 25[16.7 µM] | 13 | 0 | 0 | 0
COC(=O)[C@]1(Cc2ccccc2)N[C@H](CN(C)C(=O)NC(C)C)[C@@H]2C(=O)N(C)C(=O)[C@@H]21 | . | -13 | 0 | 44* | .
CCCNC(=O)NNC(=O)c1cc(-c2ccc3c(c2)OCO3)nc2ccccc12 | 102* | 2 | . | 0 | 8
Cc1[nH][nH]c(=O)c1C(c1ccc(-c2ccccc2C(=O)O)o1)c1c(C)[nH][nH]c1=O | . | -1 | -1 | 0 | 6
O=C(CC1CC1)N1CC2(C1)[C@@H](c1ccccc1)[C@H](CO)N2CC1CCOCC1 | . | -5 | 0 | 0 | -1
O=C1N=c2ccccc2=C1c1sc(=O)[nH]c1O | 4 | 9 | 0 | 0 | -4
C[C@H](CO)N1C[C@H](C)[C@H](CN(C)Cc2ccc(C(=O)O)cc2)Oc2ccc(N(C)C)cc2C1=O | -3[16.7 µM] | . | -6 | . | .
CO[C@@H]1CN(C)C(=O)c2ccc(NC(=O)c3cc(C)on3)cc2OC[C@@H](C)N(S(=O)(=O)c2cccc(F)c2)C[C@H]1C | -4[16.7 µM] | -10 | 0 | 0 | 5
CCOc1ccc(C2NC(=O)Cc3cc(OC)c(OC)cc32)cc1 (centres undefined) | -4 | -7 | 0 | 0 | -6
NS(=O)(=O)c1ccc(NC(=O)Nc2ccccc2)cc1 | . | 4 | 1 | 0 | -1
O=C(C[C@@H]1CC[C@H]2[C@@H](COC[C@@H](O)CN2C(=O)c2ccccc2F)O1)N1CCN(c2ccccc2)CC1 | 1[16.7 µM] | -13 | 0 | -1 | 1
Cc1ccc(S(=O)(=O)Nc2ccc3c(c2)C(=O)N([C@H](C)CO)C[C@@H](C)[C@@H](CN(C)C(=O)NC(C)C)OCCCC[C@@H](C)O3)cc1 | 26[16.7 µM] | 107* | 0 | 0 | 7
CCn1c(SCC(=O)Nc2nccs2)nnc1C1CC1 | -3 | 16 | 0 | 0 | -4
C[C@H]1CN([C@@H](C)CO)S(=O)(=O)c2ccc(/C=C/c3ccccc3)cc2O[C@H]1CN(C)C(=O)c1ccc2c(c1)OCO2 | -2[16.7 µM] | -36 | 0 | . | 22*
O=C(NC[C@H]1N[C@H](CO)[C@@H]1c1ccccc1)C1CCCC1 | 125*[16.7 µM] | 0 | 0 | -1 | 2
COc1cc(/C=C/C(=O)Nc2ccc(N3CCCCC3)c(S(=O)(=O)Nc3ccccc3Cl)c2)cc(OC)c1OC | 289* | . | . | . | .
O=c1[nH]c(/C=C/c2ccc([N+](=O)[O-])cc2)c([N+](=O)[O-])c(=O)[nH]1 | -7 | -5 | -1 | 0 | 10
CCc1ccc(-c2cc(C(=O)NCc3ccccn3)c3ccccc3n2)cc1 | 148* | . | . | . | .
C[C@@H]1CN([C@@H](C)CO)S(=O)(=O)c2ccc(C#Cc3ccncc3)cc2O[C@H]1CN(C)C | -11[16.7 µM] | -2 | 0 | . | -2
COc1cccc(CN2[C@H](CO)[C@@H](c3ccccc3)C23CN(C(=O)C2CCC2)C3)c1 | . | 7 | 0 | . | 24*
C[C@@H]1CCCCO[C@H](CN(C)S(C)(=O)=O)[C@@H](C)CN([C@@H](C)CO)C(=O)c2cc(NC(=O)Nc3cccc4ccccc34)ccc2O1 | 2[16.7 µM] | -10 | 0 | -1 | -3
O=C(NC[C@@H]1CC[C@@H]2[C@@H](CN2S(=O)(=O)c2ccccc2[N+](=O)[O-])O1)C1CCCCC1 | . | -7 | . | . | 2
CCOc1cc(C)c(Cl)cc1S(=O)(=O)NC1CC(C)(C)NC(C)(C)C1 | 181* | . | . | . | .
SMILES | miR122 inh | S100A4 MyoIIA | E-sel inducer | FGF22 binding | SIRT5 block
O=C1COc2cc(ccc2[N+](=O)[O-])Oc2ccc(cc2Cl)C(=O)CCCCO1 | -2 | 1 | 0 | 0 | 18*
C[C@H](CO)N1C[C@H](C)[C@H](CN(C)Cc2ccc(C(=O)Nc3ccccc3N)cc2)Oc2ccc(NS(=O)(=O)c3cccs3)cc2CC1=O | 104*[16.7 µM] | -41 | 59* | 0 | 2
C[C@@H]1CN([C@H](C)CO)C(=O)c2cc(NC(=O)Nc3cccc4ccccc34)ccc2O[C@@H]1CN(C)Cc1ccc2c(c1)OCO2 | -3[16.7 µM] | 7 | . | . | 15*
O=C(C1CCCCC1)N1CC2(C1)[C@@H](c1ccccc1)[C@@H](CO)N2C(=O)NC1CCCC1 | . | 3 | 0 | . | -4
CCCCCC(=O)NC(=S)Nc1cccc(C(C)=O)c1 | 3 | -2 | . | 44* | 0
Cc1noc(C)c1NC(=O)N(C)C[C@H]1OCc2cn(nn2)CCCC(=O)N([C@H](C)CO)C[C@H]1C | 4[16.7 µM] | . | 0 | . | .
